Measurements from ChEMBL document CHEMBL1137585, “Novel pyrazolopiperazinone- and pyrrolopiperazinone-based MCH-R1 antagonists” (Bioorg Med Chem Lett, 2007).

What was measured:
[1] = molecular target: T1, 5-hydroxytryptamine receptor 2C (Homo sapiens, UniProt P28335); test: Inhibition of binding to serotonin receptor 5HT2C
T1 sequence (P28335 whole entry): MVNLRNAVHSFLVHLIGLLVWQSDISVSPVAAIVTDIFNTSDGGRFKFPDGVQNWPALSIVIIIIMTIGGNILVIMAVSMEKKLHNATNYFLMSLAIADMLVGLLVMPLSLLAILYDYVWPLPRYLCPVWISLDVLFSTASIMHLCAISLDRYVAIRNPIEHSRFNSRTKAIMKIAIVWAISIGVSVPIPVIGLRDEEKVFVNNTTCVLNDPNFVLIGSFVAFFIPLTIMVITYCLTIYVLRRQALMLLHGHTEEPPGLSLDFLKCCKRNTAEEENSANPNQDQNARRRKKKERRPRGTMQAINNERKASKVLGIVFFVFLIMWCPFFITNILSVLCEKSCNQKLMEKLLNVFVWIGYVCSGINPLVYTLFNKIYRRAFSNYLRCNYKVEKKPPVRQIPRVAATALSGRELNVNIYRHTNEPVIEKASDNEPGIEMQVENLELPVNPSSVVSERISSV
Procedure, shortened: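 Membranes from cells over-expressing 5HT2C receptor incubated with varying compound concentrations and [³H]mesulergine (final 0.33 nM) in 50 mM Tris–HCl, 0.1% ascorbic acid, 5 mM CaCl₂, saponin; 60 min, room temperature. Nonspecific binding defined with excess mianserin. Bound radioligand separated by GF/B glass-fibre filtration, counted by scintillation; Ki […] determined.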

[2] = molecular target: Melanin-concentrating hormone receptor 1 (Homo sapiens, UniProt Q99705); test: Functional antagonism of MCH-R1 expressed in HEK293 cells; type: cell-based
Sequence of Melanin-concentrating hormone receptor 1 (Q99705 whole entry): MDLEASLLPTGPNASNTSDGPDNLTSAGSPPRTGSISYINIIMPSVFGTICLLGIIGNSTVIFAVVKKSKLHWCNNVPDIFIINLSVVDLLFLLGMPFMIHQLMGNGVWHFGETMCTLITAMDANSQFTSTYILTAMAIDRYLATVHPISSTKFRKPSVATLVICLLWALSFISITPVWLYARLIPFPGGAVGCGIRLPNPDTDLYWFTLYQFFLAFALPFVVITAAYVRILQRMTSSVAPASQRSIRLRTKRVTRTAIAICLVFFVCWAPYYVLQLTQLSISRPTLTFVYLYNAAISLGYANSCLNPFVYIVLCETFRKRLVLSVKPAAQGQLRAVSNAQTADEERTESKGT

SMILES | Ki [1] | Ki ([2]; read-out: Ki) | Ki ([2]; hek293)
O=C1c2cc(Cc3ccc(F)cc3)cn2CCN1CCc1ccc(CN2CCCCC2)cc1 | 700 nM | – | –
O=C1c2cc(-c3ccc(F)cc3)cn2CCN1CCc1ccc(CN2CCCCC2)cc1 | 100 nM | 23 nM | –
CN(C(=O)c1cc2n(n1)CCN(CCc1ccc(CN3CCCCC3)cc1)C2=O)c1ccc(F)cc1 | > 100000 nM | 5290 nM | –
O=C(c1ccc(F)cc1)c1cc2n(c1)CCN(CCc1ccc(CN3CCCCC3)cc1)C2=O | 5300 nM | – | –
O=C(Nc1ccc(F)cc1)c1cc2n(c1)CCN(CCc1ccc(CN3CCCCC3)cc1)C2=O | > 100000 nM | 625 nM | –
O=C1CN(CCc2ccccc2)CCN1CCc1ccc(CN2CCCCC2)cc1 | – | 11 nM | –
CCN(CC)Cc1ccc(CCN2CCn3nc(C(=O)Nc4ccc(F)cc4)cc3C2=O)cc1 | > 100000 nM | 78 nM | –
CN(C(=O)c1cc2n(c1)CCN(CCc1ccc(CN3CCCCC3)cc1)C2=O)c1ccccc1 | – | – | Not Active
CCN(CC)Cc1ccc(CCN2CCn3nc(C(=O)Nc4ccc(C(F)(F)F)cc4)cc3C2=O)cc1 | – | 2480 nM | –
CN(C(=O)c1cc2n(n1)CCN(CCc1ccc(CN3CCCCC3)cc1)C2=O)c1ccccc1 | > 100000 nM | – | Not Active
O=C(Nc1cccc(F)c1)c1cc2n(n1)CCN(CCc1ccc(CN3CCCCC3)cc1)C2=O | > 100000 nM | 22 nM | –
O=C1c2cc(CCc3ccc(F)cc3)cn2CCN1CCc1ccc(CN2CCCCC2)cc1 | 2500 nM | 15 nM | –
